Assay results published in ChEMBL document CHEMBL4196017, “Design, synthesis and identification of silicon-containing HCV NS5A inhibitors with pan-genotype activity” (Eur J Med Chem, 2018).

What was measured:
[1] = Protein binding in dog plasma at 10 uM after 6 hrs by UPLC-MS/MS based equilibrium dialysis method; assay type: ADME, cell-free, Canis lupus familiaris; details: read-out: PPB (converted)
Summary of the method: (§1)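 Equilibrium dialysis: plasma (pH 7.4) preincubated 15 min at 37 °C, spiked with compound at 1 or 10 µM (0.5% DMSO final); dialysed against 100 mM phosphate buffer pH 7.4, 6 h at 37 °C, 100 rpm; donor and receiver samples analysed by UPLC-MS/MS.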

[2] = molecular target: hERG (KCNH2) (Homo sapiens, UniProt Q12809); assay: Inhibition of human ERG assessed as reduction in peak tail current at 3 uM at holding potential of -80 mV by patch clamp method relative to control
Summary of the method: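 Whole-cell patch clamp, room temperature; hold -80 mV, 2 s +50 mV depolarization then 3 s -50 mV repolarization every 30 s; peak tail current referenced to initial 50 ms step to -50 mV; 3 min vehicle stabilization, then test solution until stable (<5% over ~5 sweeps) or 6 min max; mean ± SD, n = 3.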

[3] = molecular target: T1, Cytochrome P450 3A4 (Homo sapiens, UniProt P08684); assay: Inhibition of CYP3A4 in human liver microsomes at 1 to 10 uM using nifedipine as substrate preincubated for 5 mins followed by NADPH addition measured after 30 mins by UPLC-MS/MS analysis relative to control; assay type: ADME; details: 0.5 h
[4] = Ratio of drug uptake in Sprague-Dawley rat liver to plasma at 10 mg/kg, ig administered as single dose measured after 2 hrs by UPLC-MS/MS analysis; assay type: ADME, organism-based; details: po
[5] = molecular target: T2, Cytochrome P450 1A2 (Homo sapiens, UniProt P05177); assay: Inhibition of CYP1A2 in human liver microsomes at 1 to 10 uM using phenacetin as substrate preincubated for 5 mins followed by NADPH addition measured after 30 mins by UPLC-MS/MS analysis relative to control; assay type: ADME; details: 0.5 h
T2 sequence (P05177 whole entry): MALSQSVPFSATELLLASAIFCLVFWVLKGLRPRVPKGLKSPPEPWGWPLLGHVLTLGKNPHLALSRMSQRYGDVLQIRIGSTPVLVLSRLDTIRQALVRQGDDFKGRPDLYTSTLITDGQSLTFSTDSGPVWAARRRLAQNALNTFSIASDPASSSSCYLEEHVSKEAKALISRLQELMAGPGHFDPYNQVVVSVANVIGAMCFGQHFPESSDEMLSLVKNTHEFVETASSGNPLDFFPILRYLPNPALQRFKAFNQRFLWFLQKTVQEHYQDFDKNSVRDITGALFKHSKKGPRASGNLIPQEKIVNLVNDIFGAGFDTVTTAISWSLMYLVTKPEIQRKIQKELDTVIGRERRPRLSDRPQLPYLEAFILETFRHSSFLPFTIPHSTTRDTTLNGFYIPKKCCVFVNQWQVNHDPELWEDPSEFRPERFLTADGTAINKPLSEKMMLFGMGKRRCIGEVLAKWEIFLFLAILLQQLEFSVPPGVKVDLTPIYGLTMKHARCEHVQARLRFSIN

[6] = Ratio of drug uptake in Sprague-Dawley rat liver to plasma at 10 mg/kg, ig administered as single dose measured after 24 hrs by UPLC-MS/MS analysis; assay type: ADME, organism-based; details: po
[7] = Protein binding in rat plasma at 1 uM after 6 hrs by UPLC-MS/MS based equilibrium dialysis method; assay type: ADME, cell-free; details: read-out: PPB (converted); summary of the method: as §1
[8] = Half life in mouse at 10 mg/kg, ig administered as single dose by UPLC-MS/MS analysis; assay type: ADME, organism-based; details: in vivo, po
Summary of the method: (§2)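 Adult male mice (12 h light-dark, 22 °C, 55% humidity) fasted 12 h with free water, then given a single 10 mg/kg intragastric dose; plasma concentrations by UPLC-MS/MS; PK parameters calculated by software.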

[9] = AUC (0 to t) in beagle dog at 2 mg/kg, po administered as single dose by UPLC-MS/MS analysis; assay type: ADME, organism-based, Canis lupus familiaris; details: in vivo
[10] = Metabolic stability in mouse liver microsomes assessed as parent compound remaining at 0.2 uM preincubated for 5 mins followed by NADPH addition measured up to 60 mins by UPLC-MS/MS analysis; assay type: ADME, microsome; details: read-out: Stability
Summary of the method: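 Pooled mouse, rat or human liver microsomes 0.2 mg/mL with 1 mM NADPH, 5 mM MgCl2, 100 mM potassium phosphate pH 7.4 and 0.2 µM compound; 5-min preincubation at 37 °C, NADPH start, sampled at 5, 15, 30, 60 min; ice-cold acetonitrile stop; UPLC-MS/MS; percent parent remaining at 60 min.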

[11] = Protein binding in human plasma at 10 uM after 6 hrs by UPLC-MS/MS based equilibrium dialysis method; assay type: ADME, cell-free; details: read-out: PPB (converted); summary of the method: as §1
[12] = AUC (0 to t) in mouse at 10 mg/kg, ig administered as single dose by UPLC-MS/MS analysis; assay type: ADME, organism-based; details: in vivo, po; summary of the method: as §2
[13] = Efflux ratio of apparent permeability in human Caco2 cells after 90 mins by UPLC-MS/MS analysis; assay type: ADME, cell-based; details: Caco-2
Summary of the method: (§3)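 Caco-2 cells on Transwell inserts grown 21-23 days to TEER ≥200 Ω cm²; rinsed with warm HBSS, preincubated 30 min at 37 °C in 2% BSA with or without inhibitor; compound in 2% BSA added apical or basolateral, 90 min at 37 °C; receiver sampled, UPLC-MS/MS; duplicate; Papp calculated.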

[14] = molecular target: T1, Cytochrome P450 3A4; assay: Inhibition of CYP3A4 in human liver microsomes at 1 to 10 uM using midazolam as substrate preincubated for 5 mins followed by NADPH addition measured after 30 mins by UPLC-MS/MS analysis relative to control; assay type: ADME; details: 0.5 h
[15] = Ratio of drug uptake in Sprague-Dawley rat liver to plasma at 10 mg/kg, ig administered as single dose measured after 8 hrs by UPLC-MS/MS analysis; assay type: ADME, organism-based; details: po
[16] = Apparent permeability from basolateral to apical side in human Caco2 cells after 90 mins by UPLC-MS/MS analysis; assay type: ADME, cell-based; details: Caco-2; summary of the method: as §3
[17] = molecular target: Cytochrome P450 2C9 (Homo sapiens, UniProt P11712); assay: Inhibition of CYP2C9 in human liver microsomes at 1 to 10 uM using tolbutamide as substrate preincubated for 5 mins followed by NADPH addition measured after 30 mins by UPLC-MS/MS analysis relative to control; assay type: ADME; details: 0.5 h
[18] = Tmax in beagle dog at 2 mg/kg, po administered as single dose by UPLC-MS/MS analysis; assay type: ADME, organism-based, Canis lupus familiaris; details: in vivo
[19] = molecular target: Cytochrome P450 2D6 (Homo sapiens, UniProt P10635); assay: Inhibition of CYP2D6 in human liver microsomes at 1 to 10 uM using dextromethorphan as substrate preincubated for 5 mins followed by NADPH addition measured after 30 mins by UPLC-MS/MS analysis relative to control; assay type: ADME; details: 0.5 h
[20] = Apparent permeability from apical to basolateral side in human Caco2 cells after 90 mins by UPLC-MS/MS analysis; assay type: ADME, cell-based; details: Caco-2; summary of the method: as §3
[21] = Protein binding in mouse plasma at 10 uM after 6 hrs by UPLC-MS/MS based equilibrium dialysis method; assay type: ADME, cell-free; details: read-out: PPB (converted); summary of the method: as §1

T1 sequence (P08684 whole entry): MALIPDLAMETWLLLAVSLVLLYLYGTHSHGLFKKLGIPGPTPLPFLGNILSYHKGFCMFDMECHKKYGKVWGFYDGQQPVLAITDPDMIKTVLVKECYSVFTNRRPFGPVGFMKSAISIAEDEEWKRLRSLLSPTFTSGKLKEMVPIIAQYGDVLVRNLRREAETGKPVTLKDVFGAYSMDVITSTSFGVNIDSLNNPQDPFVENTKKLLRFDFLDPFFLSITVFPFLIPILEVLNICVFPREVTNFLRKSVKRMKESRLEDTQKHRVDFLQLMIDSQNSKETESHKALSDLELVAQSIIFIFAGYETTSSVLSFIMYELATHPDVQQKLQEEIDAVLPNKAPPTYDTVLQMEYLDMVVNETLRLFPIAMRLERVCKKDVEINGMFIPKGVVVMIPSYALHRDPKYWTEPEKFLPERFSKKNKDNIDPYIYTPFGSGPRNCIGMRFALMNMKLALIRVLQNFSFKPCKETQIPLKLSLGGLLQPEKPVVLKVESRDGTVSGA
Cytochrome P450 2D6, sequence (P10635 whole entry): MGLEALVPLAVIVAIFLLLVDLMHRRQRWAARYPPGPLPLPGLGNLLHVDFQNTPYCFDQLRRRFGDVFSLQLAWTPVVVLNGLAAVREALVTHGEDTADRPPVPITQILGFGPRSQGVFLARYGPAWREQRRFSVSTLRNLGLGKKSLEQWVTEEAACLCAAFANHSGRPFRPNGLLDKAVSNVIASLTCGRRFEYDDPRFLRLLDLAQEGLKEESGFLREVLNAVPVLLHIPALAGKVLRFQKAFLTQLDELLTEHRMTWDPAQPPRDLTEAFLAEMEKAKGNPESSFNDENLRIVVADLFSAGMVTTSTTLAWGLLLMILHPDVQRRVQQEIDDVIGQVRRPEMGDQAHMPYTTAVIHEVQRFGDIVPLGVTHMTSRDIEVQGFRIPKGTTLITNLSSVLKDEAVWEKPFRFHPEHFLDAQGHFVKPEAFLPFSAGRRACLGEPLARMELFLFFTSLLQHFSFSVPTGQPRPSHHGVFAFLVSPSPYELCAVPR
Cytochrome P450 2C9, sequence (P11712 whole entry): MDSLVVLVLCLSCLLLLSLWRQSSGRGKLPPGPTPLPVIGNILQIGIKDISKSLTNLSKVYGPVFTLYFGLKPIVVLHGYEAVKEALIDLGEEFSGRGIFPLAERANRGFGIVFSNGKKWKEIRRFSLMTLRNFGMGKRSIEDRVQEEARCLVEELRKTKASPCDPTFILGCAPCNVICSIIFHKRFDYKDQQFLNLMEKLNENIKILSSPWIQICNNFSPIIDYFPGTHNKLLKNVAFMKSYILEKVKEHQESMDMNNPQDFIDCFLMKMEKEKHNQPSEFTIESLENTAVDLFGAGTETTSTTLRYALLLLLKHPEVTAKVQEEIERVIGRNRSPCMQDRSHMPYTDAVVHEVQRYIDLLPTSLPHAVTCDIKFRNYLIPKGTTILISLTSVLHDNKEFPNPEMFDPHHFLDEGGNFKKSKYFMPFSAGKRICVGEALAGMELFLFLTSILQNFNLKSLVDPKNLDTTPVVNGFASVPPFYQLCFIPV
hERG (KCNH2), sequence (Q12809 whole entry): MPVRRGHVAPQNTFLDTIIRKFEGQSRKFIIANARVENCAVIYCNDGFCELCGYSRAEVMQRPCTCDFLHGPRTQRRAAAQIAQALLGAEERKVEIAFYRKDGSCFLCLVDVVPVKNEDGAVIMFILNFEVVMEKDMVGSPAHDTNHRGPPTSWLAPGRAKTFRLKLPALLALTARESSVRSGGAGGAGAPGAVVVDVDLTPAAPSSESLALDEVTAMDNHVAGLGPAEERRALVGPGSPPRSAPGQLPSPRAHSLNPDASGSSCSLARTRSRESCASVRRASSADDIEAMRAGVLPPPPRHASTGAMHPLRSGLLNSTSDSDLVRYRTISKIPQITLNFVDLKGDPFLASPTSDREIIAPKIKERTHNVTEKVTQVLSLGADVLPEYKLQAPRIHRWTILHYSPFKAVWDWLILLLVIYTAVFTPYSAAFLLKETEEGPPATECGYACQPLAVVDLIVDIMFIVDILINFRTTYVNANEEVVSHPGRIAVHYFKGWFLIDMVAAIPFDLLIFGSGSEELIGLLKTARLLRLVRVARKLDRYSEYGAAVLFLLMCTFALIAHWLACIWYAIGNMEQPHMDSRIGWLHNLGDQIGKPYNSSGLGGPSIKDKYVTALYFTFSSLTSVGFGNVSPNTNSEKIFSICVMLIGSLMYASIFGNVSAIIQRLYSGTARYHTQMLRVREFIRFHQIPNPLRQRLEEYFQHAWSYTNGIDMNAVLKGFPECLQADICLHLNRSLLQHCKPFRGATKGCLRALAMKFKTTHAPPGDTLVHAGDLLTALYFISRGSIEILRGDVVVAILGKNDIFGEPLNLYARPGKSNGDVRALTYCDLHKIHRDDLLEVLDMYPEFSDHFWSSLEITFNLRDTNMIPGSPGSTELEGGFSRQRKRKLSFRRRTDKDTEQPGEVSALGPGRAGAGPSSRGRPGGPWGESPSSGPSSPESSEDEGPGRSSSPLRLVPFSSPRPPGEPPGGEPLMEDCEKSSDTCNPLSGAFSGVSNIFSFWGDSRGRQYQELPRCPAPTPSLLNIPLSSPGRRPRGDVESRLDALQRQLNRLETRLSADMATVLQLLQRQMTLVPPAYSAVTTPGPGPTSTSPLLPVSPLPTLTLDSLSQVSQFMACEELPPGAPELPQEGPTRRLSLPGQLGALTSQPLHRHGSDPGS

What does the source list for `CC[Si](CC)(CC)c1ccc(N2[C@H](c3ccc(NC(=O)[C@@H]4CCCN4C(=O)[C@@H](NC(=O)OC)C(C)C)cc3)CC[C@H]2c2ccc(NC(=O)[C@@H]3CCCN3C(=O)[C@@H](NC(=O)OC)C(C)C)cc2)cc1`?
fraction unbound at 6 h, 10 µM [1]: 6e-05; inhibition at 3 µM [2]: 6.9%; inhibition (INH) [3]: Not Active; Kp at 2 h [4]: 28.1; inhibition (INH) [5]: Not Active; Kp at 24 h [6]: 31.9; fraction unbound at 6 h, 1 µM [7]: 9e-05; half-life [8]: 22.5 h; AUC(0-t) [9]: 605 ng·h/mL; remaining at 1 h, 0.2 µM [10]: 92.7%; fraction unbound at 6 h, 10 µM [11]: 8e-05; AUC(0-t) [12]: 3040 ng·h/mL; efflux ratio at 1.5 h [13]: 0.8; inhibition (INH) [14]: Not Active; Kp at 8 h [15]: 52.9; Papp B→A at 1.5 h [16]: 0.05 ×10⁻⁶ cm/s; inhibition (INH) [17]: Not Active; Tmax [18]: 10.5 h; inhibition (INH) [19]: Not Active; Papp A→B at 1.5 h [20]: 0.07 ×10⁻⁶ cm/s; fraction unbound at 6 h, 10 µM [21]: 0.00011

For `COC(=O)N[C@H](C(=O)N1CCC[C@H]1C(=O)Nc1ccc([C@@H]2CC[C@@H](c3ccc(NC(=O)[C@@H]4CCCN4C(=O)[C@@H](NC(=O)OC)C(C)C)cc3)N2c2ccc(C(C)(C)C)cc2)cc1)C(C)C` [OMBITASVIR], which fraction unbound at 6 h, 10 µM [1] is on record?
Its fraction unbound at 6 h, 10 µM is 1e-05.

What about the inhibition at 3 µM [2] of the same molecule?
The inhibition at 3 µM was 1.1%.

What about the “inhibition (INH)” value [3] of the same molecule?
The value was “Not Active”.

And the Kp at 2 h [4]?
The Kp at 2 h was 24.6.

What about the “inhibition (INH)” value [5] of the same molecule?
Its value is “Not Active”.

What about the Kp at 24 h [6] of the same molecule?
Its Kp at 24 h is 22.3.

And the fraction unbound at 6 h, 1 µM [7]?
The fraction unbound at 6 h, 1 µM was 2e-05.

What about the half-life [8] of the same molecule?
The half-life was 7.7 h.

And the AUC(0-t) [9]?
Its AUC(0-t) is 188 ng·h/mL.

What about the remaining at 1 h, 0.2 µM [10] of the same molecule?
The remaining at 1 h, 0.2 µM was 88.7%.

And the fraction unbound at 6 h, 10 µM [11]?
Its fraction unbound at 6 h, 10 µM is 4e-05.

And the AUC(0-t) [12]?
The AUC(0-t) was 6480 ng·h/mL.

What about the efflux ratio at 1.5 h [13] of the same molecule?
The efflux ratio at 1.5 h was 6.7.

And the “inhibition (INH)” value [14]?
Its value is “Not Active”.

And the Kp at 8 h [15]?
The Kp at 8 h was 33.5.

And the Papp B→A at 1.5 h [16]?
Its Papp B→A at 1.5 h is 0.54 ×10⁻⁶ cm/s.

What about the “inhibition (INH)” value [17] of the same molecule?
The value was “Not Active”.

And the Tmax [18]?
The Tmax was 8.3 h.

What about the “inhibition (INH)” value [19] of the same molecule?
Its value is “Not Active”.

And the Papp A→B at 1.5 h [20]?
Its Papp A→B at 1.5 h is 0.08 ×10⁻⁶ cm/s.

And the fraction unbound at 6 h, 10 µM [21]?
The fraction unbound at 6 h, 10 µM was 1e-05.
